Structures can show the parent of a compound that is named as a salt. Where two headings read alike, the source gives them in different places. Some results are limits rather than exact numbers.

A short description of data set [1]: Hydrolysis in pH 6.0 uptake buffer. It counts as physicochemical. The settings on record: 37 °C, * no area decrease detected in HPLC after 2 h, ** less than 5% decrease after 2 h.
Data set [2] can be described thus: Hydrolysis in pH 7.4 phosphate buffer. In kind it is physicochemical. The method, boiled down: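 Test compound (200 mM DMSO stock) in 10 mM phosphate buffer, pH 7.4, at 37 °C. Sampled at 0, 5, 10, 30, 60 and 120 min, quenched in 0.1% TFA, HPLC. Pseudo-first-order k from ln(remaining) vs time; t1/2=0.693/k; triplicate.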
For data set [3], the system named is HeLa cell homogenates. Put plainly: Hydrolysis in HeLa cell homogenates. The settings on record: 500 μg/mL protein, 37 °C; * no area decrease detected in HPLC after 2 h. In kind it is in vitro ADME.
In data set [4] the test system is Caco-2 cell homogenates. The data set is described as follows: Hydrolysis in Caco-2 cell homogenates. The settings on record: 500 μg/mL protein, 37 °C; * no area decrease detected in HPLC after 2 h. It counts as in vitro ADME.
In data set [5] the test system is HeLa/hPEPT1 cells. Put plainly: Direct uptake in HeLa/hPEPT1 cells. The settings on record: for remaining in donor solution after 1 h: direct uptake study, HeLa/hPEPT1 and normal HeLa cells. In kind it is cell-based, human. In a few lines: (§1)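 HeLa cells grown 5 days in 12-well plates; the hPEPT1 set was infected with hPEPT1 adenovirus 3 days before, and uninfected HeLa served as control. After a wash and 15 min preincubation in uptake buffer (pH 6.0, MES) at 37 °C, cells took 1 mM test compound for 60 min at 37 °C. Then washed ice-cold, sonicated, TFA-precipitated (7% final), HPLC; protein measured by DC assay; triplicate.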

The subject of data set [6] is rat jejunum. The data set is described as follows: In situ single-pass rat jejunum perfusion. It counts as in vivo. The settings on record: 0.1 mM, pH 6.5, compared to co-perfused metoprolol; result in words (Figure 3). In a few lines:
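Male Wistar rats, 250–280 g, fasted 12–18 h, anesthetized i.m. with ketamine-xylazine; ~10 cm jejunal segment cannulated in situ at 37 °C. Perfused at 0.2 mL/min with pH 6.5 MES buffer containing 0.1 mM test compound, 0.4 mg/mL metoprolol and phenol red. Samples every 10 min for 1 h after 1 h steady state; HPLC. […], outlet corrected by phenol red; n=4.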

For data set [7], the target named is T1, hPEPT1 (Homo sapiens, UniProt P46059).
T1 sequence (P46059 1-708): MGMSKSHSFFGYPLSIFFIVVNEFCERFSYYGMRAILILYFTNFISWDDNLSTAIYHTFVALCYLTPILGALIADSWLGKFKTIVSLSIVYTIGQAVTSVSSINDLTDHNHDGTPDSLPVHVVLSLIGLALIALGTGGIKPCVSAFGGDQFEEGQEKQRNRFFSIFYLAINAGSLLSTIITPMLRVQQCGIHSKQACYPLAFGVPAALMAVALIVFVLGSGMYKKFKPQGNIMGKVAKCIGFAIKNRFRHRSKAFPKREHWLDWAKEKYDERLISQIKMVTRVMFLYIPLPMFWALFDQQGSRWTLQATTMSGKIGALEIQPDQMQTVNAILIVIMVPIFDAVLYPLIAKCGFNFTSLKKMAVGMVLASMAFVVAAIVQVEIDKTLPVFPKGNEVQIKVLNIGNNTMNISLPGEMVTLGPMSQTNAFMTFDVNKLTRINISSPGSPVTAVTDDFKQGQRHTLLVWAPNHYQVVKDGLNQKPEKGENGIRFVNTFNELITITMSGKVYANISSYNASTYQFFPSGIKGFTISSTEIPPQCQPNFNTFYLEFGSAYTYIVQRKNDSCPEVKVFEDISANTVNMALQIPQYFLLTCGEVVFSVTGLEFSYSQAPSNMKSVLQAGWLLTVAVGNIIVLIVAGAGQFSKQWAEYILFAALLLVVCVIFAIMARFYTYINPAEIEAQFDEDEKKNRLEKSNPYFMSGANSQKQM
Put plainly: [3H]Gly-Sar uptake inhibition in HeLa/hPEPT1 cells. In kind it is cell-based. The method, boiled down:
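HeLa cells infected with hPEPT1 adenovirus 3 days before assay. Incubated 30 min at 37 °C in pH 6.0 MES uptake buffer with 10 μM Gly-Sar (0.1 μM [3H]) plus 0.05–5 mM test compound. Washed three times ice-cold, lysed in 0.1% SDS, scintillation counted. IC50 by nonlinear fitting; n=4.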

Data set [8] has as its system Caco-2 monolayers. Put plainly: Caco-2 monolayer permeability study. It counts as in vitro ADME. The following applies: for Apparent apical-to-basolateral permeability coefficient (Papp): 200 μM, apical pH 6.0, basolateral pH 7.5, result in words (Figure 1). In a few lines:
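Caco-2 cells grown on collagen-coated 3.0 μm-pore transwell inserts and used 22–23 days post-seeding; TEER checked before and after. After 15 min preincubation at 37 °C, apical MES buffer (pH 6.0) replaced with 200 μM test compound, basolateral HEPES buffer (pH 7.5). Basolateral aliquots taken at set intervals and replaced with fresh buffer; HPLC. Papp=(1/C0A)(dQ/dt), steady-state rate; triplicate.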

The conditions of data set [9]: cited from earlier work.
The subject of data set [10] is HeLa cells. Put plainly: Direct uptake in normal HeLa cells. In kind it is cell-based. The settings on record: 1 mM test compound, pH 6.0, 60 min. In a few lines: as §1
Substrate in data set [11]: CC(C)[C@H](N)C(=O)OCCOCn1cnc2c(=O)[nH]c(N)nc21
Put plainly: hVACVase-mediated hydrolysis. It counts as biochemical, human. The following applies: other: recombinant hVACVase, 50 mM HEPES pH 7.4, 37 °C.

Substrate in data set [12]: CC(C)[C@H](N)C(=O)OCc1cccc(NC(=N)N)c1
Put plainly: hVACVase-mediated hydrolysis. In kind it is biochemical, human. The following applies: other: recombinant hVACVase, 50 mM HEPES pH 7.4, 37 °C.

Substrate in data set [13]: CC[C@H](C)[C@H](N)C(=O)OCc1cccc(N=C(N)N)c1
Put plainly: hVACVase-mediated hydrolysis. The following applies: other: recombinant hVACVase, 50 mM HEPES pH 7.4, 37 °C. It counts as biochemical, human.

Substrate in data set [14]: NC(N)=Nc1cccc(COC(=O)[C@@H](N)Cc2ccccc2)c1
The data set is described as follows: hVACVase-mediated hydrolysis. In kind it is biochemical, human. The following applies: other: recombinant hVACVase, 50 mM HEPES pH 7.4, 37 °C.

Turning to `N=C(N)Nc1cccc(CO)c1` [3-HPG, [3-(hydroxymethyl)phenyl]guanidine], the “Half-lives, pH 6 buffer” value in data set [1] is “stable ^*”. Besides, the “Half-lives, pH 7.4 buffer” value in [2] (10 mM phosphate buffer pH 7.4, 37 °C, * no area decrease detected in HPLC after 2 h) is “stable ^*”. Moreover, the “Half-lives, HeLa cell homogenates” value in data set [3] is “stable ^*”. In addition, in [4], the “Half-lives, Caco-2 cell homogenates” value is reported as “stable ^*”. The “remaining in donor solution after 1 h” value in data set [5] is listed as greater than 95%. In addition, the “Effective permeability (Peff), rat jejunum” value in data set [6] is “very low”.
In turn, `CC[C@H](C)[C@H](N)C(=O)OCc1ccccc1` [Ile-OBz, L-Isoleucine benzyl ester 4-toluenesulfonate salt] returned an IC50 in [7] of 1.05 ± 0.13 mM.
For `NC(N)=Nc1cccc(COC(=O)[C@@H](N)Cc2ccccc2)c1` [Phe-3-HPG, L-Phenylalnine [3-[(aminoiminomethyl)amino]phenyl]methyl ester], the “Half-lives, pH 6 buffer” value in [1] is “stable ^**”. Further, in [5], the “remaining in donor solution after 1 h” value is listed as greater than 80%. Further, in [8], the “Apparent apical-to-basolateral permeability coefficient (Papp)” value is on record as “didn’t show significantly different permeability than 3-HPG”.
Molecule `N[C@@H](Cc1ccccc1)C(=O)OCc1ccccc1` [Phe-OBz, L-phenylalanine benzyl ester hydrochloride] had an IC50 in data set [7] greater than 3 mM.
The same measure, in the same setting: the value for `CC(C)[C@H](N)C(=O)OCc1ccccc1` [Val-OBz, L-valine benzyl ester hydrochloride] was 0.39 ± 0.04 mM.
As for `CC1CNc2c(cccc2S(=O)(=O)N[C@@H](CCCNC(=N)N)C(=O)N2CC[C@@H](C)C[C@@H]2C(=O)O)C1` (stereo partly drawn) [argatroban], in data set [9] (in vivo, po), the oral bioavailability entry was “low oral bioavailability”.
With `CC(C)[C@H](N)C(=O)OCCOCn1cnc2c(=O)nc(N)[nH]c21` [valacyclovir], the “Half-lives, pH 6 buffer” value in data set [1] is “stable ^*”. In [2] (phosphate buffer, pH 7.4), this molecule yielded a half-life at 200 µM of 13.8 ± 0.417 h. Moreover, the “remaining in donor solution after 1 h” value in data set [5] was greater than 95%. In addition, the hPEPT1/control in data set [5] (ratio of uptake in HeLa/hPEPT1 cells to uptake in normal HeLa cells (fold)) is listed as greater than 25. In addition, the “uptake, HeLa cells” value in [10] was less than 0.2 nmol/mg in 60 min. For the same molecule, in [9], the oral bioavailability entry is given as “more than 50%”.
As for `CC(C)[C@H](N)C(=O)OCC(CO)OCn1cnc2c(=O)nc(N)[nH]c21` (stereo partly drawn) [valganciclovir], the oral bioavailability result in [9] was “more than 50%”.
`CC(=O)N[C@H]1[C@H]([C@H](O)[C@H](O)CO)OC(C(=O)O)=C[C@@H]1N=C(N)N` [zanamivir]: the oral bioavailability result in data set [9] (result in words) is “low oral bioavailability”.
Turning to “D-Valine [3-[(aminoiminomethyl)amino]phenyl]methyl ester [D-Val-3-HPG]”, the “Apparent apical-to-basolateral permeability coefficient (Papp)” value in data set [8] is reported as “no transport”. For the same molecule, the “Stability in apical side during Caco-2 permeability study” value in data set [8] (percentage of ester form in donor solution at 120 min) is recorded as 98.8 ± 0.1%.

B1: hVACVase (Homo sapiens) (protein)
chain: SVTSAKVAVNGVQLHYQQTGEGDHAVLLLPGMLGSGETDFGPQLKNLNKKLFTVVAWDPRGYGHSRPPDRDFPADFFERDAKDAVDLMKALKFKKVSLLGWSDGGITALIAAAKYPSYIHKMVIWGANAYVTDEDSMIYEGIRDVSKWSERTRKPLEALYGYDYFARTCEKWVDGIRQFKHLPDGNICRHLLPRVQCPALIVHGEKDPLVPRFHADFIHKHVKGSRLHLMPEGKHNLHLRFADEFNKLAEDFLQ
As for B1, the Km was determined as 68 ± 4 µM in data set [11], 46 ± 5 µM in data set [12], 9.0 ± 1.2 µM in [13] and 207 ± 16 µM in data set [14]. For the same molecule, the Vmax stood at 120 µmol/min/mg in data set [11], 321 µmol/min/mg in data set [12], 30 µmol/min/mg in [13] and 718 µmol/min/mg in data set [14]. Further, the kcat in data set [11] was found to be 58 ± 1 s⁻¹; in data set [12], 154 ± 4 s⁻¹; in data set [13] it was 14 ± 1 s⁻¹; in data set [14], 345 ± 8 s⁻¹. Moreover, the kcat/Km worked out at 850000 ± 66000 M⁻¹ s⁻¹ in data set [11], 3.37e+06 ± 460000 M⁻¹ s⁻¹ in [12], 1.58e+06 ± 260000 M⁻¹ s⁻¹ in [13] and 1.66e+06 ± 160000 M⁻¹ s⁻¹ in data set [14].

The term IC50 denotes the point on the concentration scale where inhibition reaches its midpoint. Low values mean greater potency in that assay, high ones weaker potency in that assay. Usually half-life stands for the time needed for the level to fall by half in the phase considered. The Km is the concentration of substrate that gives half-maximal velocity. As usually defined, the Vmax is the rate approached at saturating substrate. Usually kcat stands for the number of substrate molecules converted per active site and unit of time at saturation. A word on the kcat/Km: it is the second-order rate constant that governs catalysis at low substrate concentration.

Values taken from publication PMC3304101 (Journal of Medicinal Chemistry, 2010).
